Experimental data taken from publication PMC3790647 (Clinical cancer research : an official journal of the …, 2013).
Marks after values point to notes of the source that are not given here.

Experiments:
HDAC enzyme = assay: Cellular HDAC enzyme activity assay in patient blood cells; assay type: in vivo, human; conditions: plasma concentration, 2 hour post-dose on day 1, all dose levels, Hill model
Summary of the method: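 Whole citrate blood (1 ml) was incubated 2 h at 37°C with fluorogenic substrate Boc-K(Ac)-AMC, then erythrocytes were lysed and cells stored at −80°C. Developer reagent lysed cells and released fluorescence from the deacetylated substrate, read by fluorimetry. Untreated control was set as 100% activity and 10 μM trichostatin A as 100% inhibition. Sampling: C1D1 pre-dose, 2, 5, 8, 24 h; C1D5; C4D5.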

multiple myeloma cells = conditions: cited from earlier work
HeLa cells = conditions: ref Investigator’s Brochure, version 5, 2010; cited from earlier work
advanced solid tumors = assay: Tumor response by RECIST 1.0; assay type: in vivo, human
Summary of the method: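 Patients with at least one RECIST-measurable lesion and progressive disease at entry had CT and/or MRI every 8 weeks for up to 6 months of treatment, then every 12 weeks. Response was scored by RECIST 1.0. Dosing was oral once daily on days 1–5 every 14 days, 100–800 mg.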

[1] = Plasma pharmacokinetics of resminostat in patients; assay type: in vivo, human; conditions: for half-life / AUC / AUC(0-inf) / Tmax / Cmax: human, plasma
Summary of the method: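 Oral capsules (100–800 mg) were taken once daily within 30 min after a light meal with 240 ml water, with a 1 h post-dose fast on PK days. Day 1 blood was drawn pre-dose to 24 h (15 min–10 h series plus 24 h); days 5 and 47, pre-dose to 8 h. Samples (2 ml EDTA) were kept on ice, spun 10 min at 2700 × g at 4°C, and plasma stored at −80°C. Analysis used validated HPLC-MS/MS and non-compartmental (extravascular) analysis, with AUC0-∞, Cmax and t½ log-transformed.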

histone H4 acetylation = assay: Histone H4 acetylation in PBMC by Western blotting; assay type: in vivo, human; conditions: 800 mg dose level

Q: Which “Resminostat concentration at 50% of HDAC enzyme inhibition” value (HDAC enzyme) does the source give for `CN(C)Cc1ccc(S(=O)(=O)n2ccc(/C=C/C(=O)NO)c2)cc1` [resminostat] here?
A: 306 ng/mL

Q: What about the “Apoptosis signalling (Bim, Bax, Caspases 3, 8 and 9 up; Bcl-xL down)” value (multiple myeloma cells) of the same compound?
A: pro-apoptotic signals were seen

Q: And the “Induction of histone H3 hyperacetylation and endogenous p21waf1” value (HeLa cells)?
A: dose-dependent induction

Q: What about the “Patients who achieved SD” value (advanced solid tumors; 600 mg dose group) of the same compound?
A: Three of 3

Q: And the “Patients with stable disease (SD) lasting >8 weeks” value (advanced solid tumors; all dose levels, 95% CI: 34–80)?
A: 58%

Q: And the “Reduction in the sum of the longest diameters of tumor target lesions” value (advanced solid tumors; one patient with metastatic thymoma)?
A: 27%

Q: And the “Time on study with SD” value (advanced solid tumors; patient with liposarcoma, 31 cycles)?
A: 14.2 months

Q: What about the “Change in AUC and Cmax between treatment days 1 and 5” value ([1]; all studied dose levels) of the same compound?
A: no significant change

Q: And the “Time at which peak plasma concentration Cmax was attained, median value” ([1]; day 1, single dosing, all doses)?
A: 2 h

Q: What about the Clearance ([1]; day 1, single oral administration, 100 mg, N=3, geometric mean (68% range), free-base) of the same compound?
A: 80900 (51600, 127000) mL/h

Q: And the Clearance ([1]; day 1, single oral administration, 200 mg, N=3, geometric mean (68% range), free-base)?
A: 53800 (45000, 64300) mL/h

Q: And the Clearance ([1]; day 1, single oral administration, 400 mg, N=3, geometric mean (68% range), free-base)?
A: 52500 (50600, 54400) mL/h

Q: And the Clearance ([1]; day 1, single oral administration, 600 mg, N=3, geometric mean (68% range), free-base)?
A: 41400 (32200, 53300) mL/h

Q: What about the Clearance ([1]; day 1, single oral administration, 800 mg, N=7, geometric mean (68% range), free-base) of the same compound?
A: 37700 (29500, 48200) mL/h

Q: And the Clearance ([1]; day 5, multiple oral administration, 100 mg, N=3, geometric mean (68% range), free-base)?
A: 75100 (51000, 110000) mL/h

Q: What about the Clearance ([1]; day 5, multiple oral administration, 200 mg, N=3, geometric mean (68% range), free-base) of the same compound?
A: 59500 (45500, 77800) mL/h

Q: What about the Clearance ([1]; day 5, multiple oral administration, 400 mg, N=3, geometric mean (68% range), free-base) of the same compound?
A: 49300 (39900, 61000) mL/h

Q: What about the Clearance ([1]; day 5, multiple oral administration, 600 mg, n = 2, geometric mean (68% range), free-base) of the same compound?
A: 31100 (27100, 35600)^b mL/h

Q: What about the Clearance ([1]; day 5, multiple oral administration, 800 mg, N=6, geometric mean (68% range), free-base) of the same compound?
A: 41200 (29900, 56800) mL/h

Q: What about the half-life ([1]; oral, Terminal plasma elimination half-life, range, day 1, all doses) of the same compound?
A: 2.35 to 4.41 h

Q: What about the AUC ([1]; po, 100 mg) of the same compound?
A: 1330 ng·h/mL

Q: What about the AUC(0-inf) ([1]; po, 100 mg) of the same compound?
A: 1240 ng·h/mL

Q: What about the Tmax ([1]; po, 100 mg) of the same compound?
A: 2 h

Q: What about the Cmax ([1]; po, 100 mg, day 1, single oral administration, 100 mg, N=3, geometric mean (68% range), free-base) of the same compound?
A: 487 ng/mL

Q: And the Cmax ([1]; po, 100 mg, day 5, multiple oral administration, 100 mg, N=3, geometric mean (68% range), free-base)?
A: 373 ng/mL

Q: And the half-life ([1]; po, 100 mg, Half-life, day 1, single oral administration, 100 mg, N=3, geometric mean (68% range), free-base)?
A: 3.77 h

Q: And the AUC ([1]; po, 200 mg)?
A: 3360 ng·h/mL

Q: And the AUC(0-inf) ([1]; po, 200 mg)?
A: 3720 ng·h/mL

Q: What about the Tmax ([1]; po, 200 mg) of the same compound?
A: 2 h

Q: What about the Cmax ([1]; po, 200 mg, day 1, single oral administration, 200 mg, N=3, geometric mean (68% range), free-base) of the same compound?
A: 1470 ng/mL

Q: What about the Cmax ([1]; po, 200 mg, day 5, multiple oral administration, 200 mg, N=3, geometric mean (68% range), free-base) of the same compound?
A: 1060 ng/mL

Q: What about the half-life ([1]; po, 200 mg, Half-life, day 1, single oral administration, 200 mg, N=3, geometric mean (68% range), free-base) of the same compound?
A: 3.12 h

Q: And the AUC ([1]; po, 400 mg)?
A: 8110 ng·h/mL

Q: And the AUC(0-inf) ([1]; po, 400 mg)?
A: 7630 ng·h/mL

Q: And the Tmax ([1]; po, 400 mg)?
A: 2.5 h

Q: What about the Cmax ([1]; po, 400 mg, day 1, single oral administration, 400 mg, N=3, geometric mean (68% range), free-base) of the same compound?
A: 2160 ng/mL

Q: And the Cmax ([1]; po, 400 mg, day 5, multiple oral administration, 400 mg, N=3, geometric mean (68% range), free-base)?
A: 2270 ng/mL

Q: And the half-life ([1]; po, 400 mg, Half-life, day 1, single oral administration, 400 mg, N=3, geometric mean (68% range), free-base)?
A: 3.44 h

Q: What about the AUC ([1]; po, 600 mg) of the same compound?
A: 19300 ng·h/mL

Q: And the AUC(0-inf) ([1]; po, 600 mg)?
A: 14500 ng·h/mL

Q: And the Tmax ([1]; po, 600 mg)?
A: 2.5 h

Q: And the Cmax ([1]; po, 600 mg, day 1, single oral administration, 600 mg, N=3, geometric mean (68% range), free-base)?
A: 4100 ng/mL

Q: And the Cmax ([1]; po, 600 mg, day 5, multiple oral administration, 600 mg, N=3, geometric mean (68% range), free-base)?
A: 3000 ng/mL

Q: And the half-life ([1]; po, 600 mg, Half-life, day 1, single oral administration, 600 mg, N=3, geometric mean (68% range), free-base)?
A: 2.84 h

Q: What about the AUC ([1]; po, 800 mg) of the same compound?
A: 19400 ng·h/mL

Q: And the AUC(0-inf) ([1]; po, 800 mg)?
A: 21200 ng·h/mL

Q: And the Tmax ([1]; po, 800 mg)?
A: 1.75 h

Q: And the Cmax ([1]; po, 800 mg, day 1, single oral administration, 800 mg, N=7, geometric mean (68% range), free-base)?
A: 4970 ng/mL

Q: And the Cmax ([1]; po, 800 mg, day 5, multiple oral administration, 800 mg, N=6, geometric mean (68% range), free-base)?
A: 4510 ng/mL

Q: What about the half-life ([1]; po, 800 mg, Half-life, day 1, single oral administration, 800 mg, N=7, geometric mean (68% range), free-base) of the same compound?
A: 2.81 h

Q: What about the “Oral bioavailability (judged from plasma exposure)” value ([1]; patients, oral capsules) of the same compound?
A: good oral bioavailability

Q: What about the “Median increase of histone H4 acetylation level” value (histone H4 acetylation) of the same compound?
A: 10 fold
